In ChEMBL document CHEMBL1667826, “Synthesis, modification, and evaluation of (R)-de-O-methyllasiodiplodin and analogs as nonsteroidal antagonists of mineralocorticoid receptor” (Bioorg Med Chem Lett, 2011):

The compounds below were run against T1, Mineralocorticoid receptor (Rattus norvegicus, UniProt P22199) (assay: Antagonist activity at rat mineralocorticoid receptor-ligand binding domain expressed in AH109 yeast cells co expressing pGADT7-hSRC-1 by two hybrid assay). Conditions: not given; call rule not given here.
T1 sequence (P22199 whole entry): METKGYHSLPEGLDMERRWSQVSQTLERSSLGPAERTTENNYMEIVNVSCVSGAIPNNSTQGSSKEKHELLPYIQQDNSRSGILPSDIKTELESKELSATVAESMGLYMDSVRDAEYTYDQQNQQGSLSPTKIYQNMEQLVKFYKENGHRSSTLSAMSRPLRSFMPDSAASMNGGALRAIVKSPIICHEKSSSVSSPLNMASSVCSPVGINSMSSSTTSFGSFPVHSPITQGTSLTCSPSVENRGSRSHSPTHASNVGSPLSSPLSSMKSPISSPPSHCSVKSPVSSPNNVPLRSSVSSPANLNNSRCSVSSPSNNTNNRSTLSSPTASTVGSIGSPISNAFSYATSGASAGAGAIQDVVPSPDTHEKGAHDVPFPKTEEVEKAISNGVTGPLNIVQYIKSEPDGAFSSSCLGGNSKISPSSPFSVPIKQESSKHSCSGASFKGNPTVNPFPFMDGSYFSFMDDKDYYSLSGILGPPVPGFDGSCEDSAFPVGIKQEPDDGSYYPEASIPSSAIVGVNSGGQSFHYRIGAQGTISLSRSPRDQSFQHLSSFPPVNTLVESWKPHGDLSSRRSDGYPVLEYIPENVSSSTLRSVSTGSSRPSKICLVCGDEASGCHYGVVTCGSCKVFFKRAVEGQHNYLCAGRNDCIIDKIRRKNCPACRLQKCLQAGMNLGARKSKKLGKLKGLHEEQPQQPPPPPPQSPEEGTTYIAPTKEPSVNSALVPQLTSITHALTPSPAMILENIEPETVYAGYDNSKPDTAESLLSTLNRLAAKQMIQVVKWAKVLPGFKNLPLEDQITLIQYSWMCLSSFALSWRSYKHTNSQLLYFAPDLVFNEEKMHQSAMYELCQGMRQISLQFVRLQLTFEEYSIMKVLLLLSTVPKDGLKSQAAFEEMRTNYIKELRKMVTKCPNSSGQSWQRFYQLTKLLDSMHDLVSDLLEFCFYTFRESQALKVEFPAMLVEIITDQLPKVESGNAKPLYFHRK
Type: cell-based
Procedure, shortened: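 Yeast two-hybrid read-out of corticosterone-stimulated interaction between the MR ligand-binding domain and the SRC1 coactivator. Antagonism of this interaction is expressed as IC50.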

| SMILES | IC50 |
| --- | --- |
| C[C@@H]1CCCCCCCc2cc(OC(=O)c3ccc(Br)cc3)cc(OC(=O)c3ccc(Br)cc3)c2C(=O)O1 | Not Active |
| COc1cc2c(c(OC)c1)C(=O)O[C@H](C)CCC/C=C/CC2 | Not Active |
| COc1cc(O)cc2c1C(=O)O[C@H](C)CCCCCCC2 | Not Active |
| C[C@@H]1CCCCCCCc2cc(OCc3ccc([N+](=O)[O-])cc3)cc(OCc3ccc([N+](=O)[O-])cc3)c2C(=O)O1 | Not Active |
| CCOc1cc2c(c(OCC)c1)C(=O)O[C@H](C)CCCCCCC2 | Not Active |
| CCCCOc1cc2c(c(OCCCC)c1)C(=O)O[C@H](C)CCCCCCC2 | Not Active |
| C[C@@H]1CCCCCCCc2cc(OC(=O)c3ccccc3)cc(OC(=O)c3ccccc3)c2C(=O)O1 | Not Active |
| C=CCOc1cc2c(c(OCC=C)c1)C(=O)O[C@H](C)CCCCCCC2 | Not Active |
| CCCOc1cc2c(c(OCCC)c1)C(=O)O[C@H](C)CCCCCCC2 | Not Active |
| CCCC(=O)Oc1cc2c(c(OC(=O)CCC)c1)C(=O)O[C@H](C)CCCCCCC2 | Not Active |
| O=C1OCCCCCCCCCCc2cc(O)cc(O)c21 | Not Active |
| C=CCCC[C@@H](C)OC(=O)c1c(CCC=C)cc(OC)cc1OC | Not Active |
| O=C1OCCCCCCCCCc2cc(O)cc(O)c21 | Not Active |
| CC(C)C(=O)Oc1cc2c(c(OC(=O)C(C)C)c1)C(=O)O[C@H](C)CCCCCCC2 | Not Active |
| COc1cc(O)c2c(c1)CCCCCCC[C@@H](C)OC2=O | Not Active |
| COc1cc2c(c(OC)c1)C(=O)O[C@H](C)CCCCCCC2 | Not Active |
| C=CCOc1cc(O)c2c(c1)CCCCCCC[C@@H](C)OC2=O | Not Active |
| O=C1OCCCCCCCCc2cc(O)cc(O)c21 | Not Active |
| O=C1OCCCCCCCc2cc(O)cc(O)c21 | Not Active |
| CCOc1cc(O)c2c(c1)CCCCCCC[C@@H](C)OC2=O | Not Active |
| C[C@@H]1CCCCCCCc2cc(OCc3ccccc3)cc(OCc3ccccc3)c2C(=O)O1 | Not Active |
| CCCOc1cc(O)c2c(c1)CCCCCCC[C@@H](C)OC2=O | Not Active |
| C[C@@H]1CCCCCCCc2cc(OCc3ccccc3)cc(O)c2C(=O)O1 | Not Active |
| C[C@@H]1CCCCCCCc2cc(OC(=O)c3ccc(Cl)cc3)cc(OC(=O)c3ccc(Cl)cc3)c2C(=O)O1 | Not Active |

Same assay, conditions: read-out: IC50

| SMILES | IC50 [µM] |
| --- | --- |
| COc1cc2c(c(OC)c1)C(=O)O[C@H](C)CCC/C=C\CC2 | 16.6 |
| CC(=O)Oc1cc2c(c(OC(C)=O)c1)C(=O)OCCCCCCC2 | 0.58 |
| CC(=O)Oc1cc2c(c(OC(C)=O)c1)C(=O)OCCCCCCCC2 | 1.11 |
| Cc1ccc(S(=O)(=O)Oc2cc3c(c(OS(=O)(=O)c4ccc(C)cc4)c2)C(=O)O[C@H](C)CCCCCCC3)cc1 | 6.51 |
| CCC(=O)Oc1cc2c(c(OC(=O)CC)c1)C(=O)O[C@H](C)CCCCCCC2 | 31.7 |
| CC(=O)Oc1cc2c(c(OC(C)=O)c1)C(=O)O[C@H](C)CCCCCCC2 | 2.78 |
| CC(=O)Oc1cc2c(c(OC(C)=O)c1)C(=O)OCCCCCCCCCC2 | 2.9 |
| CC(=O)Oc1cc2c(c(OC(C)=O)c1)C(=O)OCCCCCCCCC2 | 0.82 |
| C[C@@H]1CCCCCCCc2cc(O)cc(O)c2C(=O)O1 | 8.93 |

What follows are compounds tested against T2, Progesterone receptor (Homo sapiens, UniProt P06401) (assay: Inhibition of progesterone receptor ligand binding domain expressed in HEK293T cells). Conditions: hek-293t.
T2 sequence (P06401 whole entry): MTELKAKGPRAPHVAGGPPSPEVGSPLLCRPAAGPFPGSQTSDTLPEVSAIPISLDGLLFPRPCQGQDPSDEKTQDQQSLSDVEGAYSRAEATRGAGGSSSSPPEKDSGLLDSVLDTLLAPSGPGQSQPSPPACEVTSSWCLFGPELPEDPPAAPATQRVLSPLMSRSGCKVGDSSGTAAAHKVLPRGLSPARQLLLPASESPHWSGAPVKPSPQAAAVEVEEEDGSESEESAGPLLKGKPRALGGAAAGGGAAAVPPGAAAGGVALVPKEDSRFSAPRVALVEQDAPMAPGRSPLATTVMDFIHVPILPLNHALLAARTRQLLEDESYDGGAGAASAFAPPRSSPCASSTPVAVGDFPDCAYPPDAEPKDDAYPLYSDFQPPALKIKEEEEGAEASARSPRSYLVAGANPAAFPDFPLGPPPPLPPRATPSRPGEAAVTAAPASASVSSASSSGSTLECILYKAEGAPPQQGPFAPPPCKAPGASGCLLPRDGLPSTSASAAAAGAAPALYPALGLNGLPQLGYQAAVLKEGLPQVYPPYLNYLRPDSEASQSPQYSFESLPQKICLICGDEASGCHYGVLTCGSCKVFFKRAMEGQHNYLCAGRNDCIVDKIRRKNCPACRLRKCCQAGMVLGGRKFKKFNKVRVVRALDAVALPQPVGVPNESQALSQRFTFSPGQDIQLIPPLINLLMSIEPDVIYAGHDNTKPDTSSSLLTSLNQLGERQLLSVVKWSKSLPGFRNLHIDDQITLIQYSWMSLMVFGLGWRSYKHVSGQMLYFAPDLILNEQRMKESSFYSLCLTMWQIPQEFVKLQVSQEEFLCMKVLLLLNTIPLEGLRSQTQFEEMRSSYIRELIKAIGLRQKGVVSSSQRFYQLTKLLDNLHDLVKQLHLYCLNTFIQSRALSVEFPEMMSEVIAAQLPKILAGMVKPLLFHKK
Type: cell-based, HEK-293T
Procedure, shortened: (§1)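 Mammalian one-hybrid assay in HEK293T cells transiently co-transfected with a UAS-TK-Luc reporter, pRL-SV40 and a pGAL4 fusion of the receptor LBD (ERα, GR or PR). The read-out is luciferase, measuring antagonism at each receptor.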

| SMILES | IC50 |
| --- | --- |
| CC(=O)Oc1cc2c(c(OC(C)=O)c1)C(=O)OCCCCCCC2 | Not Active |
| CC(=O)Oc1cc2c(c(OC(C)=O)c1)C(=O)OCCCCCCCC2 | Not Active |
| CC(=O)Oc1cc2c(c(OC(C)=O)c1)C(=O)O[C@H](C)CCCCCCC2 | Not Active |

Same assay, conditions: read-out: IC50

| SMILES | IC50 [µM] |
| --- | --- |
| CC(=O)Oc1cc2c(c(OC(C)=O)c1)C(=O)OCCCCCCCCCC2 | 3.22 |
| CC(=O)Oc1cc2c(c(OC(C)=O)c1)C(=O)OCCCCCCCCC2 | 3.06 |

These compounds were tested against T3, Estrogen receptor (Homo sapiens, UniProt P03372) (assay: Inhibition of ERalpha ligand binding domain expressed in HEK293T cells). Conditions: hek-293t.
T3 sequence (P03372 whole entry): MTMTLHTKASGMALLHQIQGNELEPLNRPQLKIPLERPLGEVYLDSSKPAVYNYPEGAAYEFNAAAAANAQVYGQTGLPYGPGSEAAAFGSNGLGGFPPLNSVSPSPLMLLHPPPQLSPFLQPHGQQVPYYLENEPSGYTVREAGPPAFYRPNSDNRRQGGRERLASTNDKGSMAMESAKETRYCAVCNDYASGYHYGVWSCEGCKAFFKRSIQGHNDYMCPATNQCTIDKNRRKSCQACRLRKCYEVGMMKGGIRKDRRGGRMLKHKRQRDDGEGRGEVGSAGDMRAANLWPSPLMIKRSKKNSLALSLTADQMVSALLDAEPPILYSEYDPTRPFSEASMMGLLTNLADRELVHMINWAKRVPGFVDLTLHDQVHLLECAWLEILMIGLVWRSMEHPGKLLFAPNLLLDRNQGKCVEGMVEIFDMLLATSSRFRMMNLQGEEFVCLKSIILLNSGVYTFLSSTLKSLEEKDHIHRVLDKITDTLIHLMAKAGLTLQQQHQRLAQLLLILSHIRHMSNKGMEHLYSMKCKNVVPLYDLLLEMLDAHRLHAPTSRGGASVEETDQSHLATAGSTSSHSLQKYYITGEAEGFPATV
Type: cell-based, HEK-293T
Procedure, shortened: as §1

| SMILES | IC50 |
| --- | --- |
| CC(=O)Oc1cc2c(c(OC(C)=O)c1)C(=O)OCCCCCCC2 | Not Active |
| CC(=O)Oc1cc2c(c(OC(C)=O)c1)C(=O)OCCCCCCCC2 | Not Active |
| CC(=O)Oc1cc2c(c(OC(C)=O)c1)C(=O)OCCCCCCCCC2 | Not Active |

Same assay, conditions: read-out: IC50

| SMILES | IC50 [µM] |
| --- | --- |
| CC(=O)Oc1cc2c(c(OC(C)=O)c1)C(=O)O[C@H](C)CCCCCCC2 | 8.36 |
| CC(=O)Oc1cc2c(c(OC(C)=O)c1)C(=O)OCCCCCCCCCC2 | > 10 |

These compounds were tested against T4, Glucocorticoid receptor (Homo sapiens, UniProt P04150) (assay: Inhibition of glucocorticoid receptor ligand binding domain expressed in HEK293T cells). Conditions: hek-293t.
T4 sequence (P04150 whole entry): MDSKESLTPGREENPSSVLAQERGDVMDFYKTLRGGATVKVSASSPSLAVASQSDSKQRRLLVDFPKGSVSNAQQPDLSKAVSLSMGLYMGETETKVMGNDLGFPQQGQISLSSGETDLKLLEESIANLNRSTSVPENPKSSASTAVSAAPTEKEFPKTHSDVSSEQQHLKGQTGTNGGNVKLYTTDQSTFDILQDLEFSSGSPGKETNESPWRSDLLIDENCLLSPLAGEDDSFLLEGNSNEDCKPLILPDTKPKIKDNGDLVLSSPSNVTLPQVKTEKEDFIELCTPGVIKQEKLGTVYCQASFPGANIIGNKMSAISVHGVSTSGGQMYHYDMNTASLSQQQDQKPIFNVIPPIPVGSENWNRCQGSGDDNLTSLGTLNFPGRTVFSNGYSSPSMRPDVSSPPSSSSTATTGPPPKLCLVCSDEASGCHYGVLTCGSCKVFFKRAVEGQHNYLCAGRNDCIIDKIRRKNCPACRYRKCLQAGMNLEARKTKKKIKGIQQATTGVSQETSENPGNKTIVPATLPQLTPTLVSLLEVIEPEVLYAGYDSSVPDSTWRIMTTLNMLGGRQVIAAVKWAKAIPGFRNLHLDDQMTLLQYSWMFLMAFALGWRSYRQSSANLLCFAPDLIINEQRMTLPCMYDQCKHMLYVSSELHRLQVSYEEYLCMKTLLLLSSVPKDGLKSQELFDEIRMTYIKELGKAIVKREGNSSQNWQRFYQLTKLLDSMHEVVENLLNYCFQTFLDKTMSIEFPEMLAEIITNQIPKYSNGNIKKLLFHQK
Type: cell-based
Procedure, shortened: as §1

| SMILES | IC50 |
| --- | --- |
| CC(=O)Oc1cc2c(c(OC(C)=O)c1)C(=O)OCCCCCCC2 | Not Active |
| CC(=O)Oc1cc2c(c(OC(C)=O)c1)C(=O)OCCCCCCCC2 | Not Active |
| CC(=O)Oc1cc2c(c(OC(C)=O)c1)C(=O)O[C@H](C)CCCCCCC2 | Not Active |
| CC(=O)Oc1cc2c(c(OC(C)=O)c1)C(=O)OCCCCCCCCCC2 | Not Active |
| CC(=O)Oc1cc2c(c(OC(C)=O)c1)C(=O)OCCCCCCCCC2 | Not Active |
